Measurements taken from ChEMBL document CHEMBL4480373, “Neuropilin-1 peptide-like ligands with proline mimetics, tested using the improved chemiluminescence affinity detection method” (Medchemcomm, 2019).
Square brackets hold non-standard residues; d marks the D form. Peptide text beside a SMILES is read from it. Oic = O=C(O)[C@@H]1C[C@@H]2CCCC[C@@H]2N1; Hyp = O=C(O)[C@@H]1C[C@@H](O)CN1; Pip(4-aza) = O=C(O)[C@@H]1CNCCN1; hArg = N=C(N)NCCCC[C@H](N)C(=O)O; Tic = O=C(O)[C@@H]1Cc2ccccc2CN1; ΔPro = O=C(O)[C@@H]1C=CCN1; Aze = O=C(O)[C@@H]1CCN1; Dab = NCC[C@H](N)C(=O)O

Key:
[1] = target: Neuropilin-1 (Rattus norvegicus, UniProt Q9QWJ9); test: Inhibition of human biotinylated VEGF-A165 binding to Fc-tagged recombinant rat NRP1 receptor after 2 hrs by colorimetric analysis
[2] = target: Neuropilin-1 (Rattus norvegicus) (UniProt Q9QWJ9); test: Inhibition of human biotinylated VEGF-A165 binding to Fc-tagged recombinant rat NRP1 receptor at 10 uM after 2 hrs by colorimetric analysis relative to control
[3] = target: Neuropilin-1 (Rattus norvegicus) (UniProt Q9QWJ9); test: Inhibition of human biotinylated VEGF-A165 binding to Fc-tagged recombinant rat NRP1 receptor at 3 uM after 2 hrs by colorimetric analysis relative to control
[4] = target: Neuropilin-1 (Rattus norvegicus) (UniProt Q9QWJ9); test: Inhibition of human biotinylated VEGF-A165 binding to Fc-tagged recombinant rat NRP1 receptor at 1 uM after 2 hrs by colorimetric analysis relative to control
[5] = target: Neuropilin-1 (Rattus norvegicus) (UniProt Q9QWJ9); test: Inhibition of human biotinylated VEGF-A165 binding to Fc-tagged recombinant rat NRP1 receptor at 0.3 uM after 2 hrs by colorimetric analysis relative to control
[6] = target: T1, Neuropilin-1 (Homo sapiens, UniProt O14786); test: Inhibition of human biotinylated VEGF-A165 binding to recombinant human NRP1 receptor after 2 hrs by chemiluminescence analysis
T1 sequence (O14786 whole entry): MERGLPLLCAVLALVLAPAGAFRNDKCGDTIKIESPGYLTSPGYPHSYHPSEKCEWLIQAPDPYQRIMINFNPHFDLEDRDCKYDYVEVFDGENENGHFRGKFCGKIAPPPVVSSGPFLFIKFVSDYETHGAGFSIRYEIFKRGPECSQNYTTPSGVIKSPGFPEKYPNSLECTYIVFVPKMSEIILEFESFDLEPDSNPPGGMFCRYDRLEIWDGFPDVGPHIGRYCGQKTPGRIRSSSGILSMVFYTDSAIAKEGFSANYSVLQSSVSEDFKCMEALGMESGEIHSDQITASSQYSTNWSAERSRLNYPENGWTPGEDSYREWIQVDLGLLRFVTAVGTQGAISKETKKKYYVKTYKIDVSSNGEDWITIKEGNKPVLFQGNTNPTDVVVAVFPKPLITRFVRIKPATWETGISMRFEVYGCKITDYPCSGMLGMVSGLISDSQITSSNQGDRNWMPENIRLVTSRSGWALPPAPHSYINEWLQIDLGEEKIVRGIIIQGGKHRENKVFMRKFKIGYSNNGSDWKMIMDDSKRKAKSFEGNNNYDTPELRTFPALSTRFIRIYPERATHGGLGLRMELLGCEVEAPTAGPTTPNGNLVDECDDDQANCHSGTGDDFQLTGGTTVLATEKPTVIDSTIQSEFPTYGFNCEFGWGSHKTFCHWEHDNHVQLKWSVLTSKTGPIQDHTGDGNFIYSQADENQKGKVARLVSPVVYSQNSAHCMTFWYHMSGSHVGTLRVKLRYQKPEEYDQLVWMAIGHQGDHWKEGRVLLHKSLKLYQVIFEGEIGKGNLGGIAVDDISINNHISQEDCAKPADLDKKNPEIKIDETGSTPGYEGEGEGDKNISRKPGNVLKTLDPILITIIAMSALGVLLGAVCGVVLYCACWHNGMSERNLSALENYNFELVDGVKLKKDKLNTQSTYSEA
Procedure, shortened: (§1)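 Wells coated overnight at 4 °C with recombinant human NRP-1 (200 ng/well), blocked with 0.5% BSA/PBS. Peptide in PBS and biotinylated human VEGF-A165 (400 ng/mL, in PBS with 4 µg/mL heparin) incubated 2 h at room temperature. Detection by streptavidin-HRP and luminol chemiluminescence. Controls: ligand only (positive) and uncoated wells (negative). % inhibition calculated from these. IC50 by nonlinear regression.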

[7] = target: T1, Neuropilin-1; test: Inhibition of human biotinylated VEGF-A165 binding to recombinant human NRP1 receptor at 100 uM after 2 hrs by chemiluminescence analysis relative to control; procedure, shortened: as §1
[8] = target: T1, Neuropilin-1; test: Inhibition of human biotinylated VEGF-A165 binding to recombinant human NRP1 receptor at 50 uM after 2 hrs by chemiluminescence analysis relative to control; procedure, shortened: as §1
[9] = target: T1, Neuropilin-1; test: Inhibition of human biotinylated VEGF-A165 binding to recombinant human NRP1 receptor at 25 uM after 2 hrs by chemiluminescence analysis relative to control; procedure, shortened: as §1
[10] = target: T1, Neuropilin-1; test: Inhibition of human biotinylated VEGF-A165 binding to recombinant human NRP1 receptor at 10 uM after 2 hrs by chemiluminescence analysis relative to control; procedure, shortened: as §1
[11] = target: Neuropilin-1 (Rattus norvegicus) (UniProt Q9QWJ9); test: Inhibition of human biotinylated VEGF-A165 binding to Fc-tagged recombinant rat NRP1 receptor at 0.1 uM after 2 hrs by colorimetric analysis relative to control
[12] = target: T1, Neuropilin-1; test: Inhibition of human biotinylated VEGF-A165 binding to recombinant human NRP1 receptor at 5 uM after 2 hrs by chemiluminescence analysis relative to control; procedure, shortened: as §1
[13] = target: T1, Neuropilin-1; test: Inhibition of human biotinylated VEGF-A165 binding to recombinant human NRP1 receptor at 2.5 uM after 2 hrs by chemiluminescence analysis relative to control; procedure, shortened: as §1
[14] = target: T1, Neuropilin-1; test: Inhibition of human biotinylated VEGF-A165 binding to recombinant human NRP1 receptor at 1 uM after 2 hrs by chemiluminescence analysis relative to control; procedure, shortened: as §1
[15] = Half life in human plasma at 1 umol/ml up to 96 hrs by RP-HPLC and LC/MS analysis; format: ADME, cell-free
Procedure, shortened: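 Citrate plasma pooled from four healthy donors, stored at –80 °C, preactivated 20 min at 37 °C with shaking. Aqueous peptide stock diluted into plasma to ~1 µmol/mL final and incubated 0–96 h. Aliquots quenched with equal volume 98% ethanol, centrifuged, supernatant lyophilized, reconstituted in water, analysed by RP-HPLC (LC-MS for selected samples). Half-life obtained by nonlinear regression.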

N=C(N)NCCCC[C@H](N)C(=O)NCCCC[C@H](N)C(=O)N1CCC[C@H]1C(=O)N1CCC[C@H]1C(=O)N[C@@H](CCCNC(=N)N)C(=O)O (H-K(hArg)PPR-OH)
IC50 [1]: 1 µM
inhibition [2]: 92.2%
inhibition [3]: 79%
inhibition [4]: 41.4%
inhibition [5]: 4.7%
IC50 ([6]; read-out: IC50): 20.9 µM
inhibition [7]: 77%
inhibition [8]: 67.9%
inhibition [9]: 54.1%
inhibition [10]: 37.1%

N=C(N)NCCCC[C@H](N)C(=O)NCCCC[C@H](N)C(=O)N1CC[C@H]1C(=O)N1CC[C@H]1C(=O)N[C@@H](CCCNC(=N)N)C(=O)O (H-K(hArg)[Aze][Aze]R-OH)
IC50 ([6]; read-out: IC50): 48.6 µM
inhibition [7]: 59.9%
inhibition [8]: 53.6%
inhibition [9]: 41.9%
inhibition [10]: 30%

N=C(N)NCCCC[C@H](N)C(=O)NCCCC[C@H](N)C(=O)N[C@@H](CCN)C(=O)N1CCC[C@H]1C(=O)N[C@@H](CCCNC(=N)N)C(=O)O (H-K(hArg)[Dab]PR-OH)
IC50 [1]: 0.2 µM
inhibition [2]: 99.6%
inhibition [3]: 92.8%
inhibition [4]: 83.7%
inhibition [5]: 59.6%
inhibition [11]: 35.8%
IC50 ([6]; read-out: IC50): 8.9 µM
inhibition [7]: 79.8%
inhibition [8]: 76.6%
inhibition [9]: 70.4%
inhibition [10]: 58.6%
inhibition [12]: 43.7%
inhibition [13]: 31.4%
inhibition [14]: 13.8%

N=C(N)NCCCC[C@H](N)C(=O)NCCCC[C@H](N)C(=O)N[C@@H](CCN)C(=O)N1CC[C@H]1C(=O)N[C@@H](CCCNC(=N)N)C(=O)O (H-K(hArg)[Dab][Aze]R-OH)
IC50 ([6]; read-out: IC50): 11.7 µM
IC50 ([6]; read-out: pIC50 (converted)): 10.7 µM
inhibition [7]: 78.8%
inhibition [8]: 75.8%
inhibition [9]: 69.1%
inhibition [10]: 49.6%
inhibition [12]: 30.1%
inhibition [13]: 12.9%
inhibition [14]: 7.7%

N=C(N)NCCCC[C@H](N)C(=O)NCCCC[C@H](N)C(=O)N[C@@H](CCN)C(=O)N1C[C@H](O)C[C@H]1C(=O)N[C@@H](CCCNC(=N)N)C(=O)O (H-K(hArg)[Dab][Hyp]R-OH)
IC50 ([6]; read-out: IC50): 9.2 µM
inhibition [7]: 78.6%
inhibition [8]: 76%
inhibition [9]: 67.3%
inhibition [10]: 54.3%
inhibition [12]: 36%
inhibition [13]: 22.3%
inhibition [14]: 22.5%

N=C(N)NCCCC[C@H](N)C(=O)NCCCC[C@H](N)C(=O)N[C@@H](CCN)C(=O)N1[C@H](C(=O)N[C@@H](CCCNC(=N)N)C(=O)O)C[C@@H]2CCCC[C@@H]21 (H-K(hArg)[Dab][Oic]R-OH)
IC50 ([6]; read-out: IC50): 2.3 µM
inhibition [7]: 83%
inhibition [8]: 79.5%
inhibition [9]: 77.7%
inhibition [10]: 63.4%
inhibition [12]: 52.3%
inhibition [13]: 50.9%
inhibition [14]: 37.7%
half-life at 1000 µM [15]: 54.9 h

N=C(N)NCCCC[C@H](N)C(=O)NCCCC[C@H](N)C(=O)N[C@@H](CCN)C(=O)N1CCNC[C@H]1C(=O)N[C@@H](CCCNC(=N)N)C(=O)O (H-K(hArg)[Dab][Pip(4-aza)]R-OH)
IC50 ([6]; read-out: IC50): 80.5 µM
inhibition [7]: 51.8%
inhibition [8]: 46%
inhibition [9]: 34.8%
inhibition [10]: 20.8%

N=C(N)NCCCC[C@H](N)C(=O)NCCCC[C@H](N)C(=O)N[C@@H](CCN)C(=O)N1Cc2ccccc2C[C@H]1C(=O)N[C@@H](CCCNC(=N)N)C(=O)O (H-K(hArg)[Dab][Tic]R-OH)
IC50 ([6]; read-out: IC50): > 100 µM
inhibition [7]: 0%
inhibition [8]: 17.2%
inhibition [9]: 35%
inhibition [10]: 31.5%

N=C(N)NCCCC[C@H](N)C(=O)NCCCC[C@H](N)C(=O)N[C@@H](CCN)C(=O)N1CC=C[C@H]1C(=O)N[C@@H](CCCNC(=N)N)C(=O)O (H-K(hArg)[Dab][ΔPro]R-OH)
IC50 ([6]; read-out: IC50): 4.3 µM
inhibition [7]: 87.1%
inhibition [8]: 84.4%
inhibition [9]: 78.1%
inhibition [10]: 70.7%
inhibition [12]: 58%
inhibition [13]: 44.8%
inhibition [14]: 29.9%
half-life at 1000 µM [15]: 51.1 h

N=C(N)NCCCC[C@H](N)C(=O)NCCCC[C@H](N)C(=O)N1C[C@H](O)C[C@H]1C(=O)N1C[C@H](O)C[C@H]1C(=O)N[C@@H](CCCNC(=N)N)C(=O)O (H-K(hArg)[Hyp][Hyp]R-OH)
IC50 ([6]; read-out: IC50): 21.3 µM
inhibition [7]: 71.7%
inhibition [8]: 63.1%
inhibition [9]: 56.8%
inhibition [10]: 36.7%

N=C(N)NCCCC[C@H](N)C(=O)NCCCC[C@H](N)C(=O)N1[C@H](C(=O)N2[C@H](C(=O)N[C@@H](CCCNC(=N)N)C(=O)O)C[C@@H]3CCCC[C@@H]32)C[C@@H]2CCCC[C@@H]21 (H-K(hArg)[Oic][Oic]R-OH)
IC50 ([6]; read-out: IC50): 7.2 µM
inhibition [7]: 83.6%
inhibition [8]: 77.6%
inhibition [9]: 68.2%
inhibition [10]: 53.4%
inhibition [12]: 47.8%
inhibition [13]: 42.1%
inhibition [14]: 32.9%

N=C(N)NCCCC[C@H](N)C(=O)NCCCC[C@H](N)C(=O)N1CCNC[C@H]1C(=O)N1CCNC[C@H]1C(=O)N[C@@H](CCCNC(=N)N)C(=O)O (H-K(hArg)[Pip(4-aza)][Pip(4-aza)]R-OH)
IC50 ([6]; read-out: IC50): 16 µM
inhibition [7]: 70.8%
inhibition [8]: 63.3%
inhibition [9]: 58.7%
inhibition [10]: 45%

N=C(N)NCCCC[C@H](N)C(=O)NCCCC[C@H](N)C(=O)N1Cc2ccccc2C[C@H]1C(=O)N1Cc2ccccc2C[C@H]1C(=O)N[C@@H](CCCNC(=N)N)C(=O)O (H-K(hArg)[Tic][Tic]R-OH)
IC50 ([6]; read-out: IC50): > 100 µM
inhibition [7]: 45.2%
inhibition [8]: 40.7%
inhibition [9]: 31.4%
inhibition [10]: 24.7%

N=C(N)NCCCC[C@H](N)C(=O)NCCCC[C@H](N)C(=O)N1CC=C[C@H]1C(=O)N1CC=C[C@H]1C(=O)N[C@@H](CCCNC(=N)N)C(=O)O (H-K(hArg)[ΔPro][ΔPro]R-OH)
IC50 ([6]; read-out: IC50): 14 µM
inhibition [7]: 79.3%
inhibition [8]: 72.2%
inhibition [9]: 61.3%
inhibition [10]: 45.4%

H-ATWLPPR-OH
IC50 ([6]; read-out: IC50): 84.1 µM
IC50 ([6]; read-out: pIC50 (converted)): 83.2 µM
inhibition [7]: 58.2%
inhibition [8]: 43.8%
inhibition [9]: 35%
inhibition [10]: 30.8%
